# Reference: ChEMBL document CHEMBL4041524, “Synthesis and Characterization of a Novel γ-Aminobutyric Acid Type A (GABAA) Receptor Ligand That Combines Outstanding Metabolic Stability, Pharmacokinetics, and Anxiolytic Efficacy” (J Med Chem, 2016)
# The source made the active and inactive calls. No cut-off for these calls is given here.
# Legend:
# Rattus norvegicus = experiment: Anxiolytic like activity in water-deprived Sprague-Dawley rat assessed as increase in water drinking time during punished period at 30 mg/kg, po administered 30 prior to testing by Vogel conflict test relative to vehicle control; assay type: functional
# How it was run: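 Water-deprived male Sprague-Dawley rats (n = 6–8) drank during unpunished and punished periods, with licking suppressed by mild shock in punished periods. Compounds were given 30 min before testing. Analysis was ANOVA with Dunnett's test.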
# [1] = target: T1, GABA-A receptor; alpha-5/beta-3/gamma-2 (Homo sapiens) (UniProt P18507+P28472+P31644); experiment: Modulation of recombinant GABA alpha5beta3gamma2 receptor (unknown origin) expressed in Xenopus laevis oocytes assessed as change in GABA-induced EC(3 to 6) current by two-electrode voltage clamp assay; assay type: cell-based
# How it was run: (§1)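 Xenopus laevis oocytes expressing α1, α2, α3 or α5 β3γ2 GABAARs were recorded by two-electrode voltage clamp. Modulation of the GABA EC3-6 current (taken as 100%) was tested at 100 nM, 1 μM and 10 μM in the same cells. Values are mean ± SEM, n = 3–4.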
# Liver [2] = experiment: Metabolic stability in rat liver microsomes assessed as compound remaining at 4 uM measured after 30 mins in presence of NADPH by LC-MS/MS analysis; assay type: ADME, microsome; details: 0.5 h
# How it was run: (§2)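 Human, mouse or rat liver microsomes were incubated with compound at 4 μM final for 30 min at 37 °C (n = 1). Percent of parent remaining was quantified by LC-MS/MS.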
# Liver [3] = experiment: Metabolic stability in human liver microsomes assessed as compound remaining at 4 uM measured after 30 mins in presence of NADPH by LC-MS/MS analysis; assay type: ADME, microsome; details: 0.5 h; how it was run: as §2
# Mus musculus [4] = experiment: Toxicity in Swiss mouse assessed as change in motor coordination by measuring number of falls from the rotating rod at 30 mg/kg, ip administered 30 mins prior to testing measured for 2 mins by rotarod test relative to control; assay type: organism-based; details: in vivo
# How it was run: (§3)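 The same mice used for marble burying were placed on a rotarod at 4 r.p.m. for 2 min. No fall was scored success, one fall partial, and two falls failure.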
# [5] = Total plasma concentration in Sprague-Dawley rat at 10 mg/kg, po measured after 60 mins by LC-MS/MS analysis; assay type: ADME, organism-based
# How it was run: (§4)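 Sprague-Dawley rats (n = 3 per time point) were given 10 mg/kg p.o. Total plasma concentrations were taken at 15, 30, 60 and 120 min. Brain levels of the dosed ligand and of the carboxylic acid metabolite were taken at 60 or 120 min.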
# [6] = target: T2, GABA-A receptor; alpha-2/beta-3/gamma-2 (Homo sapiens) (UniProt P18507+P28472+P47869); experiment: Modulation of recombinant GABA alpha2beta3gamma2 receptor (unknown origin) expressed in Xenopus laevis oocytes assessed as change in GABA-induced EC(3 to 6) current at 100 nM by two-electrode voltage clamp assay; assay type: cell-based; how it was run: as §1
# Liver [7] = experiment: Metabolic stability in mouse liver microsomes assessed as compound remaining at 4 uM measured after 30 mins in presence of NADPH by LC-MS/MS analysis; assay type: ADME, microsome; details: 0.5 h; how it was run: as §2
# [8] = target: T2, GABA-A receptor; alpha-2/beta-3/gamma-2 (Homo sapiens); experiment: Modulation of recombinant GABA alpha2beta3gamma2 receptor (unknown origin) expressed in Xenopus laevis oocytes assessed as change in GABA-induced EC(3 to 6) current at 10 uM by two-electrode voltage clamp assay; assay type: cell-based; how it was run: as §1
# Brain = experiment: Drug metabolism in Sprague-Dawley rat brain assessed as (E)-8-ethynyl-6-(pyridin-2-yl)-4H-benzo[f]imidazo[1,5-a][1,4]diazepine-3-carboxylic acid formation at 10 mg/kg, po measured after 120 mins by LC-MS/MS analysis; assay type: ADME, organism-based; details: in vivo, 2 h; how it was run: as §4
# Mus musculus [9] = experiment: Toxicity in Swiss mouse assessed as change in motor coordination by measuring number of falls from the rotating rod at 10 mg/kg, ip administered 30 mins prior to testing measured for 2 mins by rotarod test relative to control; assay type: organism-based; details: in vivo; how it was run: as §3
# [10] = target: T3, GABA-A receptor; alpha-1/beta-3/gamma-2 (Homo sapiens) (UniProt P14867+P18507+P28472); experiment: Modulation of recombinant GABA alpha1beta3gamma2 receptor (unknown origin) expressed in Xenopus laevis oocytes assessed as change in GABA-induced EC(3 to 6) current at 10 uM by two-electrode voltage clamp assay; assay type: cell-based; how it was run: as §1
# [11] = target: T3, GABA-A receptor; alpha-1/beta-3/gamma-2 (Homo sapiens); experiment: Modulation of recombinant GABA alpha1beta3gamma2 receptor (unknown origin) expressed in Xenopus laevis oocytes assessed as change in GABA-induced EC(3 to 6) current at 1 uM by two-electrode voltage clamp assay; assay type: cell-based; how it was run: as §1
# [12] = Total plasma concentration in Sprague-Dawley rat at 10 mg/kg, po measured after 30 mins by LC-MS/MS analysis; assay type: ADME, organism-based; how it was run: as §4
# [13] = target: T4, GABA-A receptor; alpha-3/beta-3/gamma-2 (Homo sapiens) (UniProt P18507+P28472+P34903); experiment: Modulation of recombinant GABA alpha3beta3gamma2 receptor (unknown origin) expressed in Xenopus laevis oocytes assessed as change in GABA-induced EC(3 to 6) current by two-electrode voltage clamp assay; assay type: cell-based; how it was run: as §1
# [14] = target: T4, GABA-A receptor; alpha-3/beta-3/gamma-2 (Homo sapiens); experiment: Modulation of recombinant GABA alpha3beta3gamma2 receptor (unknown origin) expressed in Xenopus laevis oocytes assessed as change in GABA-induced EC(3 to 6) current at 1 uM by two-electrode voltage clamp assay; assay type: cell-based; how it was run: as §1
# [15] = target: T2, GABA-A receptor; alpha-2/beta-3/gamma-2 (Homo sapiens); experiment: Modulation of recombinant GABA alpha2beta3gamma2 receptor (unknown origin) expressed in Xenopus laevis oocytes assessed as change in GABA-induced EC(3 to 6) current by two-electrode voltage clamp assay; assay type: cell-based; how it was run: as §1
# [16] = target: T4, GABA-A receptor; alpha-3/beta-3/gamma-2 (Homo sapiens); experiment: Modulation of recombinant GABA alpha3beta3gamma2 receptor (unknown origin) expressed in Xenopus laevis oocytes assessed as change in GABA-induced EC(3 to 6) current at 10 uM by two-electrode voltage clamp assay; assay type: cell-based; how it was run: as §1
# [17] = target: T4, GABA-A receptor; alpha-3/beta-3/gamma-2 (Homo sapiens); experiment: Modulation of recombinant GABA alpha3beta3gamma2 receptor (unknown origin) expressed in Xenopus laevis oocytes assessed as change in GABA-induced EC(3 to 6) current at 100 nM by two-electrode voltage clamp assay; assay type: cell-based; how it was run: as §1
# [18] = target: T2, GABA-A receptor; alpha-2/beta-3/gamma-2 (Homo sapiens); experiment: Modulation of recombinant GABA alpha2beta3gamma2 receptor (unknown origin) expressed in Xenopus laevis oocytes assessed as change in GABA-induced EC(3 to 6) current at 1 uM by two-electrode voltage clamp assay; assay type: cell-based; how it was run: as §1
# [19] = Drug uptake in Sprague-Dawley rat brain at 10 mg/kg, po measured after 120 mins by LC-MS/MS analysis; assay type: ADME, organism-based; details: read-out: Drug uptake; how it was run: as §4
# [20] = Total plasma concentration in Sprague-Dawley rat at 10 mg/kg, po measured after 15 mins by LC-MS/MS analysis; assay type: ADME, organism-based; how it was run: as §4
# [21] = Cytotoxicity against HEK293T cells assessed as viable cells measured after 18 hrs by CellTiter-Glo assay; assay type: cell-based, HEK-293T; details: human, read-out: LD50
# How it was run: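 HEK293T cells were exposed to compound for 18 h (n = 4). Viable cells were quantified with CellTiter-Glo, and LD50 was derived.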
# [22] = Total plasma concentration in Sprague-Dawley rat at 10 mg/kg, po measured after 120 mins by LC-MS/MS analysis; assay type: ADME, organism-based; how it was run: as §4
# Mus musculus [23] = experiment: Anxiolytic-like activity in Swiss Webster mouse marble burying model of anxiety assessed as suppression of marble burying activity at 30 mg/kg, ip administered 30 mins prior to test relative to vehicle-control; assay type: functional, organism-based
# How it was run: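 Male NIH Swiss Webster mice (n = 10) received vehicle or compound at 10 or 30 mg/kg i.p. 30 min before marble burying testing. Sedation-like behaviour was noted by observation. Analysis was ANOVA with Dunnett's test vs vehicle.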
# [24] = target: T1, GABA-A receptor; alpha-5/beta-3/gamma-2 (Homo sapiens); experiment: Modulation of recombinant GABA alpha5beta3gamma2 receptor (unknown origin) expressed in Xenopus laevis oocytes assessed as change in GABA-induced EC(3 to 6) current at 10 uM by two-electrode voltage clamp assay; assay type: cell-based; how it was run: as §1
# [25] = target: T1, GABA-A receptor; alpha-5/beta-3/gamma-2 (Homo sapiens); experiment: Modulation of recombinant GABA alpha5beta3gamma2 receptor (unknown origin) expressed in Xenopus laevis oocytes assessed as change in GABA-induced EC(3 to 6) current at 1 uM by two-electrode voltage clamp assay; assay type: cell-based; how it was run: as §1
# [26] = target: T3, GABA-A receptor; alpha-1/beta-3/gamma-2 (Homo sapiens); experiment: Modulation of recombinant GABA alpha1beta3gamma2 receptor (unknown origin) expressed in Xenopus laevis oocytes assessed as change in GABA-induced EC(3 to 6) current by two-electrode voltage clamp assay; assay type: cell-based; how it was run: as §1
compound,measurement,setting,value
C#Cc1ccc2c(c1)C(c1ccccn1)=NCc1c(C(=O)OCC)ncn1-2,Activity,Rattus norvegicus,inactive
same,Activity,[1],Dose-dependent effect
same,Stability,Liver [2],58%
same,Stability,Liver [3],86%
same,Activity,Mus musculus [4],Toxic
same,concentration at 1 h,[5],< 12.2 nM
same,Activity,[6],111%
same,Stability,Liver [7],57%
same,Activity,[8],244%
same,Drug metabolism,Brain,10 nM
same,Activity,Mus musculus [9],Toxic
same,Activity,[10],178%
same,Activity,[11],147%
same,concentration at 0.5 h,[12],< 12.2 nM
same,Activity,[13],Dose-dependent effect
same,Activity,[14],195%
same,Activity,[15],Dose-dependent effect
same,Activity,[16],305%
same,Activity,[17],119%
same,Activity,[18],207%
same,concentration at 2 h,[19],< 12.2 nM
same,concentration at 0.25 h,[20],< 12.2 nM
same,CC50 at 18 h,[21],> 100 µM
same,concentration at 2 h,[22],< 12.2 nM
same,Activity,Mus musculus [23],Active
same,Activity,[24],158%
same,Activity,[25],134%
same,Activity,[26],Dose-dependent effect
